Measurements as given in article PMC5080318 (Cancer Chemotherapy and Pharmacology, 2016).
Like-named read-outs stand apart in the source and are kept apart here. Marks after values point to notes of the source that are not given here.

Legend:
[1] = test system: solid tumors and hematological malignancies; conditions: cited from earlier work; for antitumor activity: phase I trials, solid tumors and hematological malignancies
[2] = test system: acute myeloid leukemia (AML); conditions: cited from earlier work; for complete response rate / febrile neutropenia / stomatitis: randomized phase II trial, elderly patients with AML
[3] = test system: patients with advanced solid tumors; test: phase I dose escalation: DLT and MTD; format: in vivo
[4] = phase I pharmacokinetics, plasma and urine; format: in vivo, human; conditions: for mean terminal half-life: range over doses
[5] = test system: caspase-cleaved cytokeratin-18 (CK-18); test: plasma caspase-cleaved CK-18; format: in vivo, human; conditions: both schedules
Method in brief: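 Plasma was drawn pre-dose and at 48, 72 and 120 h after the first two 24-h IV infusions in each schedule: Days 1 and 15 of a 4-week cycle, or Day 1 of a 3-week cycle. Further samples were taken pre-dose and at 120 h post-dose up to Cycle 6. Caspase-cleaved CK-18 was quantified by validated ELISA.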

advanced solid tumors = test: antitumor activity; format: in vivo, human
[6] = test system: patients with advanced solid tumors; conditions: in vivo
[7] = test system: phosphorylated histone H3 (pHH3); conditions: in vitro; cited from earlier work
tumor cell lines = conditions: 48 h following treatment; cited from earlier work
[8] = test system: xenograft models of human non-small cell lung cancer, colon carcinoma, and pancreas carcinoma; conditions: cited from earlier work
[9] = test system: HCT 116 colorectal cancer model; conditions: preclinical models; ref Boehringer Ingelheim; data on file; cited from earlier work
[10] = test system: alpha-1-acid glycoprotein (AGP); conditions: preclinical; ref Boehringer Ingelheim, data on file; cited from earlier work
[11] = test system: patients with advanced solid tumors; test: phase I safety: adverse events
[12] = test system: patients with advanced solid tumors; conditions: cited from earlier work

CC(=O)NCC(=O)N1[C@@H]2CC[C@H]1c1ccc(Nc3ncc(C(F)(F)F)c(NC4CCC4)n3)cc12 [PF-03814735]
antitumor activity [1]: limited antitumor activity

Nc1ccn([C@@H]2O[C@H](CO)[C@@H](O)[C@@H]2O)c(=O)n1 [LDAC, cytosine arabinoside]
complete response rate [2]: 11.5%
febrile neutropenia [2]: 19%
stomatitis [2]: 15%

CC(C)NC(=O)[C@H]1CCC[C@H]1Nc1nc(Nc2ccc(C(=O)N(C)C3CCN(C)CC3)cc2)ncc1C(F)(F)F [BI 811283]
Patients with DLT ([3]; schedule A, 5 mg, n 3, first cycle): 0
Patients with DLT ([3]; schedule A, 10 mg, n 7, first cycle): 1
Patients with DLT ([3]; schedule A, 13.5 mg, n 3, first cycle): 0
Patients with DLT ([3]; schedule A, 18 mg, n 3, first cycle): 0
Patients with DLT ([3]; schedule A, 24 mg, n 4, first cycle): 0
Patients with DLT ([3]; schedule A, 32 mg, n 3, first cycle): 0
Patients with DLT ([3]; schedule A, 43 mg, n 5, first cycle): 0
Patients with DLT ([3]; schedule A, 58 mg, n 3, first cycle): 0
Patients with DLT ([3]; schedule A, 78 mg, n 7, first cycle): 1
Patients with DLT ([3]; schedule A, 105 mg, n 6, first cycle): 1
Patients with DLT ([3]; schedule A, 125 mg (MTD), n 16 incl. expansion cohort, first cycle): 1
Patients with DLT ([3]; schedule A, 140 mg, n 3, first cycle): 2
maximum tolerated dose (MTD) ([3]; schedule A: 24-h infusion Days 1 and 15 of a 4-week cycle): 125 mg
Patients with DLT ([3]; schedule B, 13.5 mg, n 3, first cycle): 0
Patients with DLT ([3]; schedule B, 18 mg, n 3, first cycle): 0
Patients with DLT ([3]; schedule B, 24 mg, n 3, first cycle): 0
Patients with DLT ([3]; schedule B, 32 mg, n 4, first cycle): 0
Patients with DLT ([3]; schedule B, 43 mg, n 3, first cycle): 0
Patients with DLT ([3]; schedule B, 58 mg, n 3, first cycle): 0
Patients with DLT ([3]; schedule B, 78 mg, n 3, first cycle): 0
Patients with retrospectively identified potential DLT ([3]; schedule B, 105 mg, n 6): 2
Patients with DLT ([3]; schedule B, 105 mg, n 6, first cycle): 1^c
Patients with retrospectively identified potential DLT ([3]; schedule B, 125 mg, n 3): 1
Patients with DLT ([3]; schedule B, 125 mg, n 3, first cycle): 0^c
Patients with DLT ([3]; schedule B, 150 mg, n 3, first cycle): 0
Patients with retrospectively identified potential DLT ([3]; schedule B, 180 mg, n 3): 1
Patients with DLT ([3]; schedule B, 180 mg, n 3, first cycle): 0^c
Patients with DLT ([3]; schedule B, 230 mg, second cohort n 3 (after 300 mg), first cycle): 0
Patients with DLT ([3]; schedule B, 270 mg, n 5, first cycle): 2
Patients with DLT ([3]; schedule B, 300 mg, n 3, first cycle): 2
maximum tolerated dose (MTD) ([3]; schedule B: 24-h infusion Day 1 of a 3-week cycle): 230 mg
exposure to total BI 811283 (bound and unbound) in patients with higher AGP plasma concentrations ([4]; human, in vivo): trend toward increased exposure
time to maximum plasma concentration after start of infusion ([4]; human, in vivo, iv): 20 to 24 h
Cmax and AUC0–∞ versus dose ([4]; in vivo): increased in a dose-dependent manner
fraction excreted in urine ([4]; in vivo): 4 to 12 % of the administered dose
time after end of infusion in which most of the compound was eliminated ([4]; in vivo): ≤ 6 h
mean terminal half-life ([4]; schedule A): 11.4 to 30.5 h
mean terminal half-life ([4]; schedule B): 10.1 to 27.0 h
level of caspase-cleaved CK-18 in plasma after infusion [5]: no consistent trend
best overall response SD, share of patients (advanced solid tumors; both treatment schedules): approximately 30%
objective response (advanced solid tumors; either treatment schedule): No patients
drug-related Alopecia, grade All [6]: 11 (17.5) n (%)
drug-related Fatigue, grade ≥3 [6]: 1 (1.7) n (%)
drug-related Nausea, grade ≥3 [6]: 1 (1.6) n (%)
drug-related alopecia, patients [6]: 19.8%
drug-related decreased appetite, patients [6]: 14.9%
drug-related diarrhea, patients [6]: 16.5%
drug-related fatigue, patients [6]: 31.4%
drug-related leukopenia, patients [6]: 28.9%
drug-related nausea, patients [6]: 24.0%
drug-related neutropenia, patients [6]: 33.1%
time of treatment until pHH3 was reduced [7]: ≤ 1 h
polyploidy, share of cells (tumor cell lines): up to 80%
pHH3 in xenograft models ([8]; marker of Aurora B kinase inhibition): decrease in pHH3
effect on tumor growth in xenograft models ([8]; tumor regression in some cases): dose-dependent inhibition of tumor growth
antitumor activity of weekly and 2-weekly 24-h continuous infusion [9]: similarly strong antitumor activity
protein binding [10]: dependent on the plasma concentrations of alpha-1-acid glycoprotein (AGP)
deaths considered related to the study treatment ([11]; 22 patients with fatal AEs): None
drug-related Alopecia, grade All ([11]; Schedule B, Total (N = 58)): 12 (20.7) n (%)
patients with SAEs regarded as drug related ([11]; all patients): Thirteen
patients with fatal AEs ([11]; all patients, n = 22): 18.2%
patients with serious AEs (SAEs) ([11]; all patients, n = 61): 50.4%
drug-related SAE febrile neutropenia ([11]; all patients, most common drug-related SAE): seven
patients with SAEs regarded as drug related ([11]; schedule A, n = 3): 4.8%
patients with fatal AEs ([11]; schedule A, n = 10): 15.9%
patients with serious AEs (SAEs) ([11]; schedule A, n = 33): 52.4%
patients with SAEs regarded as drug related ([11]; schedule B, n = 10): 17.2%
patients with fatal AEs ([11]; schedule B, n = 12): 20.7%
patients with serious AEs (SAEs) ([11]; schedule B, n = 28): 48.3%

CO[C@@H](C(=O)N1Cc2n[nH]c(NC(=O)c3ccc(N4CCN(C)CC4)cc3)c2C1)c1ccccc1 [danusertib]
clinical activity ([1]; advanced hematological malignancies): promising clinical activity
clinical activity ([1]; phase I/II studies in advanced solid tumors): limited activity

O=C(Nc1c[nH]nc1-c1nc2ccc(CN3CCOCC3)cc2[nH]1)NC1CC1 [AT9283]
antitumor activity [1]: limited antitumor activity

CCN(CCCOc1ccc2c(Nc3cc(CC(=O)Nc4cccc(F)c4)n[nH]3)ncnc2c1)CCOP(=O)(O)O [barasertib]
response rate ([2]; in combination with low-dose cytosine arabinoside (LDAC), AML): 45%
hematological response rate ([2]; monotherapy, phase I/II trials, AML): 19–25%
complete response rate [2]: 35.4%
febrile neutropenia [2]: 67%
stomatitis [2]: 71%
clinical activity ([1]; advanced solid tumors): limited activity in solid tumors

COc1cc(Nc2ncc3c(n2)-c2ccc(Cl)cc2C(c2c(F)cccc2OC)=NC3)ccc1C(=O)O [alisertib]
clinical activity ([1]; phase II study, preliminary evidence): durable disease control in multiple cancer types

O=C(O)c1ccc(Nc2ncc3c(n2)-c2ccc(Cl)cc2C(c2c(F)cccc2F)=NC3)cc1 [MLN8054]
dose-limiting toxicities [12]: DLTs of liver enzyme elevations were observed
